This note sets out measurements from ChEMBL document CHEMBL3352717, “Identification of the first inhibitor of the GBP1:PIM1 interaction. Implications for the development of a new class of anticancer agents against paclitaxel resistant cancer cells” (J Med Chem, 2014).

Structures are written as SMILES. Calls of active or inactive are those of the source. No cut-off for these calls is given here.

For the first assay, the target named is T1, Interferon-induced guanylate-binding protein 1/Serine/threonine-protein kinase pim-1 (Homo sapiens) (UniProt P11309+P32455). The assay is described as follows: Inhibition of GBP1 (unknown origin)-PIM1 (unknown origin) interaction at 100 nM by SPR analysis.
T1 sequence (P11309 whole entry, looked up): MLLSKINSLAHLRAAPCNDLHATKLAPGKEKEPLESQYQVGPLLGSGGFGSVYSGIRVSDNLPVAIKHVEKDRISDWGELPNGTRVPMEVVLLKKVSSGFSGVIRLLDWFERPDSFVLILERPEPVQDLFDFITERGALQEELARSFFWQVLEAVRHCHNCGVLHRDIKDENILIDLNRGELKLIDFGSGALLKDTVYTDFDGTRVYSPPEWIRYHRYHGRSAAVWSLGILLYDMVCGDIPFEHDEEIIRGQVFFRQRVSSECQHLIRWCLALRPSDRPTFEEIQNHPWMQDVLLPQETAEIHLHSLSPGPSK
T1 sequence (P32455 whole entry, looked up): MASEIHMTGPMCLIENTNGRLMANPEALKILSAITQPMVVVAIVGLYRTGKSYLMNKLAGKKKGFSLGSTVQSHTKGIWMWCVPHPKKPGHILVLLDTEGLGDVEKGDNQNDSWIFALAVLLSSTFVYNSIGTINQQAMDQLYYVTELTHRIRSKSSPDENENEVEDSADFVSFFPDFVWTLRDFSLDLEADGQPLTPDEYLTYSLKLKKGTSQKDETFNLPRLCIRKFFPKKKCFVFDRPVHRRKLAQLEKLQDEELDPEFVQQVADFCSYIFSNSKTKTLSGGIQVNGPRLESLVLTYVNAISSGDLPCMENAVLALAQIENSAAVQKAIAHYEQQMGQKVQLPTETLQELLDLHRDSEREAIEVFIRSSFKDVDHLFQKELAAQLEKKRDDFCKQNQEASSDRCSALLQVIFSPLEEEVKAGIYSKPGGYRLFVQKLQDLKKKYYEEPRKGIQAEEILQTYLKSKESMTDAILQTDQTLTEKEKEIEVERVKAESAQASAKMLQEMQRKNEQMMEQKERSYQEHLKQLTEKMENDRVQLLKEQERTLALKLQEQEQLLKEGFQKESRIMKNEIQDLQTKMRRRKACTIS
Conditions: not given
The format is protein assay. The essentials: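 Recombinant PIM1 amine-coupled (50 μg/mL in acetate pH 5.5, ~2000 RU) on an EDC/S-NHS-activated GLM chip; blank acetate-treated channel as reference. Compound co-injected with GBP1 280 nM in TBST, 30 μL/min for 120 s, 15 min dissociation. Carbonic anhydrase 280 nM was the negative control. % inhibition = RU with compound over RU with GBP1 alone; runs done at least three times.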
Broadly, the inhibition is the relative decrease from the control value, in per cent. In the case of `O=C1OCC2=C1C(c1cccc(Br)c1)c1cc3c(cc1N2CCO)OCCO3` (configuration not stated), the inhibition result was “inactive”.

In the case of `CCc1ccc2c(c1)N(CCO)C1=C(C(=O)OC1)C2c1ccccc1` (configuration not stated), the inhibition result is “inactive”.

Turning to `COc1cccc(C2C3=C(COC3=O)N(CCO)c3cc4c(cc32)CCC4)c1` (configuration not stated), the inhibition result was “inactive”.

`COc1ccc(C2C3=C(COC3=O)N(CCO)c3cc(OC)ccc32)cc1` (configuration not stated) came in with an inhibition of 10%.

`COc1ccc(C2C3=C(COC3=O)N(CCO)c3cc4c(cc32)OCCO4)cc1` (configuration not stated): the inhibition result is “inactive”.

`O=C1OCC2=C1C(c1ccccc1)c1cc3c(cc1N2CCO)CCC3` (configuration not stated): the inhibition result was “inactive”.

On to `COc1cccc(C2C3=C(COC3=O)N(CCO)c3cc4c(cc32)OCO4)c1` (configuration not stated), for which the inhibition result was “inactive”.

For `COc1cccc(C2C3=C(COC3=O)N(CCO)c3cc(OC)ccc32)c1` (configuration not stated), the inhibition was 10%.

Consider `COc1ccc(C2C3=C(COC3=O)N(CCO)c3cc(OC)c(OC)cc32)cc1` (configuration not stated), for which the inhibition result was “inactive”.

With `CCc1ccc2c(c1)N(CCO)C1=C(C(=O)OC1)C2c1ccc(Cl)c(Cl)c1` (configuration not stated), the inhibition result was “inactive”.

For the molecule `CCc1ccc2c(c1)N(CCO)C1=C(C(=O)OC1)C2c1cccc(Cl)c1` (configuration not stated), the inhibition is 10%.

`COc1cccc(C2C3=C(COC3=O)N(CCO)c3cc(OC)c(OC)cc32)c1` (configuration not stated) showed an inhibition of 10%.

For the molecule `COc1cc2c(cc1OC)N(CCO)C1=C(C(=O)OC1)C2c1ccc(Cl)c(Cl)c1` (configuration not stated), the inhibition result is “inactive”.

Take `O=C1OCC2=C1C(c1ccc(Cl)c(Cl)c1)c1cc3c(cc1N2CCO)CCC3` (configuration not stated): the inhibition entry is “inactive”.

On to `O=C1OCC2=C1C(c1ccccc1)c1cc3c(cc1N2CCO)OCCO3` (configuration not stated), for which the inhibition entry is “inactive”.

`COc1cc2c(cc1OC)N(CCO)C1=C(C(=O)OC1)C2c1cccc(Br)c1` (configuration not stated) yielded an inhibition of 10%.

Consider `COc1cccc(C2C3=C(COC3=O)N(CCO)c3cc4c(cc32)OCCO4)c1` (configuration not stated), for which the inhibition entry is “inactive”.

As to `COc1cc(C2C3=C(COC3=O)N(CCO)c3cc4c(cc32)OCO4)cc(OC)c1O` (configuration not stated), the inhibition result was “inactive”.

On to `O=C1OCC2=C1C(c1cccc(Cl)c1)c1cc3c(cc1N2CCO)CCC3` (configuration not stated), for which the inhibition result was “inactive”.

Take `COc1ccc(C2C3=C(COC3=O)N(CCO)c3cc4c(cc32)CCC4)cc1OC` (configuration not stated): the inhibition entry was “inactive”.

`COc1cc2c(cc1OC)N(CCO)C1=C(C(=O)OC1)C2c1cccc(Cl)c1` (configuration not stated): the inhibition turned out to be 10%.

`CCc1ccc2c(c1)N(CCO)C1=C(C(=O)OC1)C2c1cc(OC)c(OC)c(OC)c1` (configuration not stated): the inhibition result is “inactive”.

On to `O=C1OCC2=C1C(c1cccc(Cl)c1)c1cc3c(cc1N2CCO)OCCO3` (configuration not stated), for which the inhibition result is “inactive”.

In the case of `COc1ccc2c(c1)N(CCO)C1=C(C(=O)OC1)C2c1cccc(Br)c1` (configuration not stated), the inhibition stood at 10%.

Turning to `O=C1OCC2=C1C(c1ccc(Cl)c(Cl)c1)c1cc3c(cc1N2CCO)OCCO3` (configuration not stated), the inhibition entry was “inactive”.

As for `COc1cc(C2C3=C(COC3=O)N(CCO)c3cc4c(cc32)OCCO4)cc(OC)c1O` (configuration not stated), the inhibition entry was “inactive”.

For `COc1ccc(C2C3=C(COC3=O)N(CCO)c3cc(OC)c(OC)cc32)cc1OC` (configuration not stated), the inhibition came to 10%.

In the case of `COc1cc(C2C3=C(COC3=O)N(CCO)c3cc4c(cc32)CCC4)cc(OC)c1O` (configuration not stated), the inhibition entry was “inactive”.

As for `O=C1OCC2=C1C(c1cccc(Br)c1)c1cc3c(cc1N2CCO)CCC3` (configuration not stated), the inhibition entry is “inactive”.

As to `O=C1OCC2=C1C(c1cccc(Cl)c1)c1cc3c(cc1N2CCO)OCO3` (configuration not stated), the inhibition result is “inactive”.

Regarding `COc1cc(C2C3=C(COC3=O)N(CCO)c3cc4c(cc32)OCO4)cc(OC)c1OC` (configuration not stated), the inhibition entry was “inactive”.

In the case of `COc1cc(C2C3=C(COC3=O)N(CCO)c3cc4c(cc32)OCCO4)cc(OC)c1OC` (configuration not stated), the inhibition entry is “inactive”.

For the molecule `COc1ccc2c(c1)N(CCO)C1=C(C(=O)OC1)C2c1ccc(OC)c(OC)c1` (configuration not stated), the inhibition entry was “inactive”.

For `COc1ccc(C2C3=C(COC3=O)N(CCO)c3cc4c(cc32)CCC4)cc1` (configuration not stated), the inhibition entry is “inactive”.

Regarding `COc1ccc(C2C3=C(COC3=O)N(CCO)c3cc4c(cc32)OCO4)cc1` (configuration not stated), the inhibition result was “inactive”.

Take `O=C1OCC2=C1C(c1ccccc1)c1cc3c(cc1N2CCO)OCO3` (configuration not stated): the inhibition result is “inactive”.

`COc1ccc2c(c1)N(CCO)C1=C(C(=O)OC1)C2c1ccccc1` (configuration not stated): the inhibition was determined as 65%.

As to `COc1ccc(C2C3=C(COC3=O)N(CCO)c3cc4c(cc32)OCCO4)cc1OC` (configuration not stated), the inhibition result is “inactive”.

Turning to `COc1cc(C2C3=C(COC3=O)N(CCO)c3cc4c(cc32)CCC4)cc(OC)c1OC` (configuration not stated), the inhibition entry was “inactive”.

Consider `COc1ccc(C2C3=C(COC3=O)N(CCO)c3cc4c(cc32)OCO4)cc1OC` (configuration not stated), for which the inhibition result is “inactive”.

On to `COc1ccc2c(c1)N(CCO)C1=C(C(=O)OC1)C2c1cc(OC)c(OC)c(OC)c1` (configuration not stated), for which the inhibition was found to be 10%.

In the case of `CCc1ccc2c(c1)N(CCO)C1=C(C(=O)OC1)C2c1cccc(Br)c1` (configuration not stated), the inhibition entry is “inactive”.

In the case of `COc1cc2c(cc1OC)N(CCO)C1=C(C(=O)OC1)C2c1cc(OC)c(OC)c(OC)c1` (configuration not stated), the inhibition came out at 10%.

Regarding `COc1cc2c(cc1OC)N(CCO)C1=C(C(=O)OC1)C2c1ccccc1` (configuration not stated), the inhibition result is “inactive”.

The next assay deals with T1, Interferon-induced guanylate-binding protein 1/Serine/threonine-protein kinase pim-1 (Homo sapiens). Briefly: Inhibition of GBP1 (unknown origin)-PIM1 (unknown origin) interaction by SPR analysis. The format is protein assay.
Conditions: not given
The essentials: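 Recombinant PIM1 (50 μg/mL in acetate buffer pH 5.5) amine-coupled to GLM chip via EDC/S-NHS (~2000 RU); compound (0.1, 1, 10, 100 nM) co-injected with GBP1 280 nM in TBST, 30 μL/min, 120 s, 15 min dissociation; DMSO 0.2% v/v. CA 280 nM negative control. % inhibition = RU with compound over GBP1-alone maximum; runs at least three times.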
For orientation: Surface plasmon resonance follows binding to a sensor surface in real time, without labels.
`COc1ccc2c(c1)N(CCO)C1=C(C(=O)OC1)C2c1ccccc1` (configuration not stated): the inhibition entry is “Dose-dependent effect”.

The next assay shares this target. Briefly: Inhibition of GBP1-PIM1 interaction in human SKOV3 cells at 100 nM after 3 hrs by co-immunoprecepitation method. The conditions noted are these: SK-OV-3. The format is cell-based. The essentials:
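SKOV3 cells treated 3 h with compound; cells scraped, lysed, PIM1 immunoprecipitated (anti-IgG negative control); co-precipitated GBP1 detected by Western blot with anti-GBP1 (67 kD band, antibodies 1:200 in 5% milk–TBST). Bands quantified by densitometry; DMSO vehicle control.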
Consider `COc1ccc2c(c1)N(CCO)C1=C(C(=O)OC1)C2c1ccccc1` (configuration not stated), for which the inhibition result is “Active”.

With `COc1ccc2c(c1)N(CCO)C1=C(C(=O)OC1)C2c1cc(OC)c(OC)c(OC)c1` (configuration not stated), the inhibition entry is “inactive”.
